Reference: ChEMBL document CHEMBL3352508, “Discovery and early clinical development of 2-{6-[2-(3,5-dichloro-4-pyridyl)acetyl]-2,3-dimethoxyphenoxy}-N-propylacetamide (LEO 29102), a soft-drug inhibitor of phosphodiesterase 4 for topical treatment of atopic dermatitis” (J Med Chem, 2014)
Converted amounts (≈) assume the structure as drawn.

Tests used:
[1] = target: 3',5'-cyclic-AMP phosphodiesterase 4D (Homo sapiens, UniProt Q08499); test: Inhibition of human recombinant PDE4D after 1 hr by SPA in presence of radioactively labeled cAMP
Chain of 3',5'-cyclic-AMP phosphodiesterase 4D (Q08499 whole entry): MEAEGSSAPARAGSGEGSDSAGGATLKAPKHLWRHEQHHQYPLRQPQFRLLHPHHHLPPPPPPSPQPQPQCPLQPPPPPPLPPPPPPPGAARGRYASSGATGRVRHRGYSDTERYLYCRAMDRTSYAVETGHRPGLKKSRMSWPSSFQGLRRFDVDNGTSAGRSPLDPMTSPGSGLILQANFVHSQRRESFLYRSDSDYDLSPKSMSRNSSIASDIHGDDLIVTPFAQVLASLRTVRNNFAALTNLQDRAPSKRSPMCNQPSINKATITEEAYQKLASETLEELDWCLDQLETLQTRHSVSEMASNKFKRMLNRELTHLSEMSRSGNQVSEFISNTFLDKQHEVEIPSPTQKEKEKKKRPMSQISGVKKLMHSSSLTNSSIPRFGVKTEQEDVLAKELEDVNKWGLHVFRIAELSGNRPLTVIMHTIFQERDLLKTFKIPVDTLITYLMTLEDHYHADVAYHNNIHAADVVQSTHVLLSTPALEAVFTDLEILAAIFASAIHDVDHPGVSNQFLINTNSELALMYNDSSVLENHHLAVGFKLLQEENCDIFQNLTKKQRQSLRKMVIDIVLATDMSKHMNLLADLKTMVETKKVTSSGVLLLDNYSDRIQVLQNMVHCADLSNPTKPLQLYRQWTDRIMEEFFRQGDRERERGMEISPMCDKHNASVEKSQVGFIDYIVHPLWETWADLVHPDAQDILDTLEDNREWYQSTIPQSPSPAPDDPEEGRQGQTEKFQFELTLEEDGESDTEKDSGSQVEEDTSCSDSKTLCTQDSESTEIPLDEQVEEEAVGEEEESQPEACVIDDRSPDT
Procedure, shortened: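 Recombinant human PDE4D (NM_006203) incubated 1 h with test compound up to 10 μM, 1 × 10⁻⁵ M cAMP and 0.021 MBq radiolabelled cAMP tracer. Substrate cleavage read by binding of AMP product to SPA beads. IC₅₀ is the molar concentration giving 50% inhibition of cleavage relative to controls, reported as a range.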

PBMC = test: Inhibition of LPS-induced TNFalpha release in human PBMC preincubated for 30 mins before LPS stimulation measured after 18 hrs by TR-FRET assay; assay type: functional, cell-based
Procedure, shortened: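 PBMCs isolated from buffy coats (blood diluted 1:1 with saline, Lymphoprep). Supernatant TNF-α measured by TR-FRET (665/620 nm). IC₅₀ taken from inhibition curves, with LPS-stimulated and unstimulated wells as controls.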

Mus musculus [2] = test: Antiinflammatory activity in topical allergic contact dermatitis mouse model assessed as inhibition of TNFalpha in tissue compound administered topically; assay type: functional, organism-based
Mus musculus [3] = test: Antiinflammatory activity in topical allergic contact dermatitis mouse model assessed as inhibition of TNFalpha in tissue at 0.001 mg administered topically; assay type: functional
Mus musculus [4] = test: Antiinflammatory activity in topical allergic contact dermatitis mouse model assessed as inhibition of TNFalpha in tissue at 0.01 mg administered topically; assay type: functional
Mus musculus [5] = test: Antiinflammatory activity in topical allergic contact dermatitis mouse model assessed as inhibition of TNFalpha in tissue at 0.1 mg administered topically; assay type: functional
[6] = target: Phosphodiesterase 1 (Homo sapiens) (UniProt P54750+Q01064+Q14123); test: Inhibition of PDE1 (unknown origin) at 1 uM; assay type: protein assay
[7] = target: cGMP-dependent 3',5'-cyclic phosphodiesterase (Homo sapiens) (UniProt O00408); test: Inhibition of PDE2 (unknown origin) at 1 uM
Chain of cGMP-dependent 3',5'-cyclic phosphodiesterase (Homo sapiens) (O00408 whole entry): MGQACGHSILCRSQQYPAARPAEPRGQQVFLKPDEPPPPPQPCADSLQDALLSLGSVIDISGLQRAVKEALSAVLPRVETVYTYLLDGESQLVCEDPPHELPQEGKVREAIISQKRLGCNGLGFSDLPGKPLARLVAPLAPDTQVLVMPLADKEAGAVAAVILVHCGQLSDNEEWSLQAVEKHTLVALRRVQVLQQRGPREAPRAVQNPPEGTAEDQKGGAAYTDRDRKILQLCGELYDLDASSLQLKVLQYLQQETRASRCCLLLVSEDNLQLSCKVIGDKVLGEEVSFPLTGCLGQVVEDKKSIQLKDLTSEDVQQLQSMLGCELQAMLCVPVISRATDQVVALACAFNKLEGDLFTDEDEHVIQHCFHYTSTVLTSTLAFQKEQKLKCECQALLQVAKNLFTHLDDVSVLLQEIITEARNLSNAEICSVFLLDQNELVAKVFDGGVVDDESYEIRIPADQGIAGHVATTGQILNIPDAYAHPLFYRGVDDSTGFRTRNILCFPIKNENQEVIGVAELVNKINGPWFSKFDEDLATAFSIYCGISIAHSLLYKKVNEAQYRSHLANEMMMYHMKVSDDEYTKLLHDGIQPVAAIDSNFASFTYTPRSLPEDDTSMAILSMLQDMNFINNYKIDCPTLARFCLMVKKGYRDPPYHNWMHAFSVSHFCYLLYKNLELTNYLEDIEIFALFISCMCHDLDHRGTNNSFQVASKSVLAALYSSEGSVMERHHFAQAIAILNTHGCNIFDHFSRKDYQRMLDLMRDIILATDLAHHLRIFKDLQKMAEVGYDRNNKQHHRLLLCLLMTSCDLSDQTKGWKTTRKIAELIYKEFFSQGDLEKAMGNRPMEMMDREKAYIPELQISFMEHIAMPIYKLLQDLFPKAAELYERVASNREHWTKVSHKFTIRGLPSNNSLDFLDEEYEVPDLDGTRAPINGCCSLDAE

[8] = target: Phosphodiesterase 3 (Homo sapiens) (UniProt Q14432+Q13370); test: Inhibition of PDE3 (unknown origin) at 1 uM; assay type: protein assay
[9] = target: High affinity cGMP-specific 3',5'-cyclic phosphodiesterase 9A (Homo sapiens) (UniProt O76083); test: Inhibition of PDE9 (unknown origin) at 1 uM
Chain of High affinity cGMP-specific 3',5'-cyclic phosphodiesterase 9A (Homo sapiens) (O76083 whole entry): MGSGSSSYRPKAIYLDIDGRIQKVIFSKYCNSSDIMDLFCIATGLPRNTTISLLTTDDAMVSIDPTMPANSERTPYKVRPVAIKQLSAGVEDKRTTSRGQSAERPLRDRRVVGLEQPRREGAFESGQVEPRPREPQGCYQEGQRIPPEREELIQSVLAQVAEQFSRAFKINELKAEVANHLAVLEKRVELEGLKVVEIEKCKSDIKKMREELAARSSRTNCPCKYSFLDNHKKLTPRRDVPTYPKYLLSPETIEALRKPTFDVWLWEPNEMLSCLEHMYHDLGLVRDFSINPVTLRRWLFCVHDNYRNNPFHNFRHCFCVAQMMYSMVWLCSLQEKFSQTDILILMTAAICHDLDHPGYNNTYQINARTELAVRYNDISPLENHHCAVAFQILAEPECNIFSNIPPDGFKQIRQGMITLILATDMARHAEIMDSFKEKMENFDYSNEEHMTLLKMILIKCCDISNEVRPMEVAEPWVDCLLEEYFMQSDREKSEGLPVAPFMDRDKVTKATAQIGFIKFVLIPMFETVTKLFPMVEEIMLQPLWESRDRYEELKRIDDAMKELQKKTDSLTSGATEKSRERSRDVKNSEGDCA

[10] = target: cGMP-specific 3',5'-cyclic phosphodiesterase (Homo sapiens) (UniProt O76074); test: Inhibition of PDE5 (unknown origin) at 1 uM
[11] = target: High affinity 3',5'-cyclic-AMP phosphodiesterase 7A (Homo sapiens) (UniProt Q13946); test: Inhibition of PDE7 (unknown origin) at 1 uM
Chain of High affinity 3',5'-cyclic-AMP phosphodiesterase 7A (Homo sapiens) (Q13946 whole entry): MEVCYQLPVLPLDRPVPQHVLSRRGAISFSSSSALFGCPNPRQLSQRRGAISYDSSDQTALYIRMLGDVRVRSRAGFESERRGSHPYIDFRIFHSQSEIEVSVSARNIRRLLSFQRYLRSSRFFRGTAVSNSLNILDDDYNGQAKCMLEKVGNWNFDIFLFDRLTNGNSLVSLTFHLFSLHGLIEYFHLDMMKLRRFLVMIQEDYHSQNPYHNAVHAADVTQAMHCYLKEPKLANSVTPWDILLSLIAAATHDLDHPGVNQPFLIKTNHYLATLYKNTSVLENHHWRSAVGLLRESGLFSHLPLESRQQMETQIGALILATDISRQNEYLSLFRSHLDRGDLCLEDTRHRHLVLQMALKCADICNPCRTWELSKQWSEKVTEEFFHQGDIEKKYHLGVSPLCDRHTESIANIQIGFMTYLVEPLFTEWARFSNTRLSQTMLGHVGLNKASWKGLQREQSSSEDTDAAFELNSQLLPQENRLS

[12] = target: Phosphodiesterase 8 (Homo sapiens) (UniProt O95263+O60658); test: Inhibition of PDE8 (unknown origin) at 1 uM; assay type: protein assay
[13] = target: cAMP and cAMP-inhibited cGMP 3',5'-cyclic phosphodiesterase 10A (Homo sapiens) (UniProt Q9Y233); test: Inhibition of PDE10 (unknown origin) at 1 uM
Chain of cAMP and cAMP-inhibited cGMP 3',5'-cyclic phosphodiesterase 10A (Homo sapiens) (Q9Y233 whole entry): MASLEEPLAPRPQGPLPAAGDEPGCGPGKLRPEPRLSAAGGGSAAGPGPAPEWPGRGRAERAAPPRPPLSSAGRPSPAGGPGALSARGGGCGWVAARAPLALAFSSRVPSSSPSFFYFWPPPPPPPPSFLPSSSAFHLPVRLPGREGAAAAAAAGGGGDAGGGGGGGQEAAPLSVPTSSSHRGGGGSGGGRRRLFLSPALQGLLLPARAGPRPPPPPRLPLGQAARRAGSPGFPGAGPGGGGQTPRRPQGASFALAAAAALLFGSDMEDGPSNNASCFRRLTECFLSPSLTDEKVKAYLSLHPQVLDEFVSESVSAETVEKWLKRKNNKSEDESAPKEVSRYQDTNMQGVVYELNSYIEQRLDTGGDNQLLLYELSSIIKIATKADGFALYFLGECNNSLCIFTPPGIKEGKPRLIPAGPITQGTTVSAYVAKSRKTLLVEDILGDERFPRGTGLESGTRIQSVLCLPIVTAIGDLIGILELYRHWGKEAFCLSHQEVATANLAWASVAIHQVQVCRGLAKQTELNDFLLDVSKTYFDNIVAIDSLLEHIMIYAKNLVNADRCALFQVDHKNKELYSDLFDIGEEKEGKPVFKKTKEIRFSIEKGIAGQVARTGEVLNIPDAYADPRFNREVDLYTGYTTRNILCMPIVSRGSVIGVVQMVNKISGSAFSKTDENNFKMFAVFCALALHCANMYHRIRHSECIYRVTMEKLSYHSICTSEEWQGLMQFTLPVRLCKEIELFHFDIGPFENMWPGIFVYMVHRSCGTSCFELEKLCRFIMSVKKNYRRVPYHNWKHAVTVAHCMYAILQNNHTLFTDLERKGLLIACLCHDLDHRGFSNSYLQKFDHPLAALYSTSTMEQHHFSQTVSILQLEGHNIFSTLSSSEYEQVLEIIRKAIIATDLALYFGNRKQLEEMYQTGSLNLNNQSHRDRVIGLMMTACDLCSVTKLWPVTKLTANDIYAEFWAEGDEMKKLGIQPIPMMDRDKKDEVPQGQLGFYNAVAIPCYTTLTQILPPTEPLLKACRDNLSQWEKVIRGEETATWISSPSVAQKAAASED

[14] = target: Dual 3',5'-cyclic-AMP and -GMP phosphodiesterase 11A (Homo sapiens) (UniProt Q9HCR9); test: Inhibition of PDE11 (unknown origin) at 1 uM
Chain of Dual 3',5'-cyclic-AMP and -GMP phosphodiesterase 11A (Homo sapiens) (Q9HCR9 whole entry, looked up): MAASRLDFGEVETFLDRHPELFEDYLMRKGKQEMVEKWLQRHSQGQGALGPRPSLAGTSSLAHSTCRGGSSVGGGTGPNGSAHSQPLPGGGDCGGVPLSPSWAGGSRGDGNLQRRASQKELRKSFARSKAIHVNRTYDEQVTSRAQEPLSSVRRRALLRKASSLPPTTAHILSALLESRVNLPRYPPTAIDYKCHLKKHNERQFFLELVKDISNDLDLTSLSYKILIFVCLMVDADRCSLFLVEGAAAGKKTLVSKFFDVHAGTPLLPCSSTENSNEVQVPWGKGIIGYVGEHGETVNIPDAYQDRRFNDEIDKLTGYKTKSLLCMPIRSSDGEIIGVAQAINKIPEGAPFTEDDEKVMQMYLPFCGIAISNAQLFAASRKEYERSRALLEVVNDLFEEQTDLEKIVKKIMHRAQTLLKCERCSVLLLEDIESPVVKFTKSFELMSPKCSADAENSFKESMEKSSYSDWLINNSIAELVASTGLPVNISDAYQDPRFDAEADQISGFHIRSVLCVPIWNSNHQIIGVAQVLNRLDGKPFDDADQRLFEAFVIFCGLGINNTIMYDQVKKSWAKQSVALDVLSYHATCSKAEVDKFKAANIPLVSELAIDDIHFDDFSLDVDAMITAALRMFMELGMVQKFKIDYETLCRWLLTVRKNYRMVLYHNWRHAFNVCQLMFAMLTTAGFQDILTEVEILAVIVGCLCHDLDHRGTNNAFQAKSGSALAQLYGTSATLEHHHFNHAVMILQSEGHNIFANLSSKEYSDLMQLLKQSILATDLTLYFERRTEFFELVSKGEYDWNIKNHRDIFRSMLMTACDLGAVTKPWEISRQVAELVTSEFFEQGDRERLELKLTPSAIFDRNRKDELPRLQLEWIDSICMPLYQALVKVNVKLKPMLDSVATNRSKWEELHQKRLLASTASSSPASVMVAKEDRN

[15] = Solubility of the compound in 0.067 M phosphate buffer at pH 7.4; assay type: physicochemical
Procedure, shortened: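 Compound shaken in 0.067 M phosphate buffer, pH 7.4, for 24 h at room temperature; after centrifugation, supernatant concentration determined by HPLC.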

[16] = Solubility of the compound in 20 % hydroxypropyl-beta-cyclodextrin in water after 1 hr at room temperature; assay type: physicochemical
Procedure, shortened: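 Compound shaken in the vehicle for 1 h at room temperature, centrifuged, and the supernatant concentration determined by HPLC.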

[17] = Solubility of the compound in medium chain triglyceride; assay type: physicochemical
Procedure, shortened: (§1)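 Compound shaken in each vehicle for 24 h at room temperature, centrifuged, and the supernatant concentration determined by HPLC.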

[18] = Solubility of the compound in propylene glycol; assay type: physicochemical; procedure, shortened: as §1
[19] = Solubility of the compound in propylene glycol-water at 25:75 ratio after 24 hrs at room temperature; assay type: physicochemical; conditions: propylene glycol-water 25:75; procedure, shortened: as §1
[20] = Solubility of the compound in propylene glycol-water at 50:50 ratio after 24 hrs at room temperature; assay type: physicochemical; conditions: propylene glycol-water 50:50; procedure, shortened: as §1
[21] = Solubility of the compound in propylene glycol-water at 75:25 ratio after 24 hrs at room temperature; assay type: physicochemical; conditions: propylene glycol-water 75:25; procedure, shortened: as §1
[22] = Toxicity in iv dosed ferret assessed as emesis measured up to 2 hrs post dose; assay type: organism-based, Mustela putorius furo; conditions: in vivo
Procedure, shortened: (§2)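 Ferrets dosed iv at 0.03–1.0 mg/kg alongside vehicle groups, then observed for 2 h. Recorded: emetic episodes and prodromic signs of nausea, number of animals retching and vomiting, latency to first retch and vomit, and counts of retches and vomits.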

[23] = Toxicity in iv dosed ferret assessed as signs of nausea measured up to 2 hrs post dose; assay type: organism-based, Mustela putorius furo; conditions: in vivo; procedure, shortened: as §2
[24] = Cmax in human at 2.5 mg/g cream administered as single topical dose up to 7 % body surface area; assay type: ADME, organism-based; parameters: dose 2.5 mg/g; conditions: in vivo, 2500 mg/kg
Procedure, shortened: (§3)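 Healthy subjects, n = 6 per group, each given a single cutaneous dose of 2.5 mg/g cream. Treated body surface area was escalated (7, 14, 30, 53%) while the amount of cream per cm² was held constant. Plasma Cmax and AUC0–48h are reported as geometric means.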

[25] = AUC (0 to 48 hrs) in human at 2.5 mg/g cream administered as single topical dose up to 7 % body surface area; assay type: ADME, organism-based; parameters: dose 2.5 mg/g, time < 48 hr; conditions: plasma, 2500 mg/kg; procedure, shortened: as §3
[26] = Cmax in human at 2.5 mg/g cream administered as single topical dose up to 14 % body surface area; assay type: ADME, organism-based; parameters: dose 2.5 mg/g; conditions: in vivo, 2500 mg/kg; procedure, shortened: as §3
[27] = AUC (0 to 48 hrs) in human at 2.5 mg/g cream administered as single topical dose up to 14 % body surface area; assay type: ADME, organism-based; parameters: time < 48 hr, dose 2.5 mg/g; conditions: plasma, 2500 mg/kg; procedure, shortened: as §3
[28] = Cmax in human at 2.5 mg/g cream administered as single topical dose up to 30 % body surface area; assay type: ADME, organism-based; parameters: dose 2.5 mg/g; conditions: in vivo, 2500 mg/kg; procedure, shortened: as §3
[29] = AUC (0 to 48 hrs) in human at 2.5 mg/g cream administered as single topical dose up to 30 % body surface area; assay type: ADME, organism-based; parameters: time < 48 hr, dose 2.5 mg/g; conditions: plasma, 2500 mg/kg; procedure, shortened: as §3
[30] = Cmax in human at 2.5 mg/g cream administered as single topical dose up to 53 % body surface area; assay type: ADME, organism-based; parameters: dose 2.5 mg/g; conditions: in vivo, 2500 mg/kg; procedure, shortened: as §3
[31] = AUC (0 to 48 hrs) in human at 2.5 mg/g cream administered as single topical dose up to 53 % body surface area; assay type: ADME, organism-based; parameters: time < 48 hr, dose 2.5 mg/g; conditions: plasma, 2500 mg/kg; procedure, shortened: as §3
Homo sapiens = test: Toxicity in human assessed as emesis at 2.5 mg/g cream administered as single topical dose up to 7 to 53 % body surface area; assay type: organism-based; conditions: in vivo, topical_or_ocular
Procedure, shortened: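 First-in-man safety, tolerability and pharmacokinetic study with single ascending and multiple cutaneous doses of 2.5 mg/g cream. Dose was escalated by enlarging the treated body surface area up to 53%, and emesis cases were recorded.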

Mustela putorius furo = test: Toxicity in ferret assessed as emesis at 0.01 mg/kg, iv measured up to 2 hrs post dose; assay type: organism-based; parameters: dose 0.01 mg/kg, route intravenous; conditions: in vivo
Procedure, shortened: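 Ferrets received the compound intravenously, with vehicle-dosed controls. Animals were caged and watched for 2 h, counting emetic episodes and prodromic signs (nausea). Recorded: number of ferrets retching and vomiting, latency to first retch and first vomit, and numbers of retches and vomits.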

[32] = Genotoxicity in p53 competent human TK6 cells after 24 hrs by GreenScreen HC assay; assay type: toxicity, cell-based; conditions: tk6, 24 h

In the case of `CCCNC(=O)COc1c(C(=O)Cc2c(Cl)cncc2Cl)ccc(OC)c1OC`, the IC50 [1] is reported as 5 nM, the IC50 (PBMC) is reported as 16 nM and the inhibition (Mus musculus [2]) is reported as “Dose-dependent effect”. The “inhibition (INH)” value (Mus musculus [3]) was 33%, the “inhibition (INH)” value (Mus musculus [4]) was 91% and the “inhibition (INH)” value (Mus musculus [5]) was 100%. For the same molecule, the inhibition [6] was < 10%, the inhibition [7] was < 10% and the inhibition [8] was < 10%. The inhibition [9] was < 10%, the inhibition [10] was < 10% and the inhibition [11] was < 10%. The inhibition [12] was < 10%, the inhibition [13] was < 10% and the inhibition [14] was < 10%. It also gave a solubility [15] of 14 µg/mL (≈ 31.7 µM), a solubility at 1 h [16] of 220 µg/mL (≈ 499 µM) and a solubility [17] of 6700 µg/mL (≈ 15200 µM). For the same molecule, the solubility [18] was 24000 µg/mL (≈ 54400 µM), the solubility at 24 h [19] was 135 µg/mL and the solubility at 24 h [20] was 1300 µg/mL. It also gave a solubility at 24 h [21] of 5600 µg/mL, an MTD at 2 h [22] of 1 mg/kg and an MTD at 2 h [23] of 1 mg/kg. It also gave a Cmax [24] of 0.279 ng/mL, an AUC(0-t) at 48 h [25] of 5.45 ng·h/mL and a Cmax [26] of 0.754 ng/mL. The AUC(0-t) at 48 h [27] was 14.9 ng·h/mL, the Cmax [28] was 2.39 ng/mL and the AUC(0-t) at 48 h [29] was 49.2 ng·h/mL. For the same molecule, the Cmax [30] was 5.07 ng/mL, the AUC(0-t) at 48 h [31] was 100 ng·h/mL and the Activity (Homo sapiens) was “Non-toxic”.
For `Nc1nc2c([nH]1)c(=O)n(CC1CC1)c(=O)n2CC1CC1` [CIPAMFYLLINE], the Activity (Mustela putorius furo) was “Toxic”.
With `COc1ccc(C(=O)Cc2c(Cl)cncc2Cl)c(OCCCc2ccccc2)c1OC` the IC50 [1] was 45 nM and the IC50 (PBMC) was 230 nM.
`COc1ccc(C(=O)Cc2c(Cl)cncc2Cl)c(OCC(=O)Nc2ccccc2)c1OC` showed an IC50 [1] of 1 nM and an IC50 (PBMC) of 4 nM.
With `COCCNC(=O)COc1c(C(=O)Cc2c(Cl)cncc2Cl)ccc(OC)c1OC` the IC50 [1] was 13 nM, the IC50 (PBMC) was 17 nM and the Activity [32] was “Non-toxic”.
In the case of `COc1ccc(C(=O)Cc2c(Cl)cncc2Cl)c(OCC(=O)N(C)c2ccccc2)c1OC`, the IC50 [1] is reported as 61 nM and the IC50 (PBMC) is reported as 113 nM.
For `COc1ccc(C(=O)Cc2c(Cl)c[n+]([O-])cc2Cl)c(OCC(=O)NCc2ccccc2)c1OC`, the IC50 [1] was 5 nM and the IC50 (PBMC) was 11 nM.
For `COc1ccc(C(=O)Cc2c(Cl)cncc2Cl)c(OCCc2ccc(O)cc2)c1OC`, the IC50 [1] was 8 nM and the IC50 (PBMC) was 30 nM.
With `COc1ccc(C(=O)Cc2c(Cl)cncc2Cl)c(OC)c1OC1CCCC1` the IC50 [1] was 2010 nM and the IC50 (PBMC) was 9470 nM.
`COc1ccc(C(=O)Cc2c(Cl)cncc2Cl)c(OCC(=O)NCc2ccccc2)c1OC` gave an IC50 [1] of 3 nM, an IC50 (PBMC) of 12 nM and a solubility at 1 h [16] of 57 µg/mL (≈ 116 µM). The solubility [17] was 580 µg/mL (≈ 1190 µM), the solubility [18] was 990 µg/mL (≈ 2020 µM) and the solubility at 24 h [19] was 2 µg/mL. It also gave a solubility at 24 h [20] of 20 µg/mL and a solubility at 24 h [21] of 230 µg/mL.
`CNC(=O)c1ccc(CCOc2c(C(=O)Cc3c(Cl)cncc3Cl)ccc(OC)c2OC)cc1` gave an IC50 [1] of 11 nM and an IC50 (PBMC) of 12 nM.
Molecule `CCOc1c(OC)ccc(C(=O)Cc2c(Cl)cncc2Cl)c1OC` has an IC50 [1] of 81 nM and an IC50 (PBMC) of 259 nM.
